Converted amounts (≈) assume the structure as drawn. Square brackets hold non-standard residues; d marks the D form. Peptide text beside a SMILES is read from it. Gly(N-2-aminoethyl) = NCCNCC(=O)O; Nspe = C[C@H](NCC(=O)O)c1ccccc1; Nphe = O=C(O)CNCc1ccccc1; Nlys = NCCCCNCC(=O)O
Columns and labels:
[1] = Selectivity index, ratio of ED50 for human HepG2 cells to MIC for Staphylococcus aureus 3R7089 strain Oxford/ATCC 9144; assay type: toxicity; settings: read-out: Selectivity Index
[2] = Cytotoxicity against human HepG2 cells assessed as reduction in cell viability pretreated for 1 hr followed by DMEM addition measured after 24 hrs by alamar blue assay; assay type: cell-based; settings: read-out: ED50
Summary of the method: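 HepG2 cells are kept in DMEM high glucose with 10% heat-inactivated FBS and 1% P/S at 37 °C, 5% CO2, and seeded at 2x10^4 cells/well one day ahead. They are exposed to compounds (100 to 3 µM, from 5 mM DMSO stocks) in 50 µL for 1 h. Medium is then added and cells incubated 24 h. alamarBlue is read after 2 h (Ex 560/Em 600). Triplicate on ≥2 occasions; ED50 from dose-response; DMSO negative control.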

[3] = Cytotoxicity against human HaCaT cells assessed as reduction in cell viability pretreated for 1 hr followed by DMEM addition measured after 24 hrs by alamar blue assay; assay type: cell-based; settings: read-out: ED50
Summary of the method: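 HaCaT keratinocytes are grown in DMEM high glucose with 10% FBS and 1% P/S and seeded at 2x10^4 cells/well 24 h before treatment. Compound dilution series run 2–100 µM (5 mM DMSO stocks) in 50 µL for 1 h, then medium is added for 24 h at 37 °C, 5% CO2. alamarBlue is read after 1 h (Ex 540/Em 620). Triplicate, ≥2 occasions; ED50 from dose-response; amphotericin B positive control.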

[4] = Selectivity index, ratio of ED50 for human HepG2 cells to MIC for Escherichia coli K-12 W3110 ATCC 27325; assay type: toxicity; settings: read-out: Selectivity Index
Escherichia coli = test: Antibacterial activity against Escherichia coli K-12 W3110 ATCC 27325 incubated for 16 hrs under shaking condition; assay type: functional; settings: K-12 substr. W3110 ATCC 27325, 16 h
Summary of the method: (§1)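 Broth microdilution (Andrews method) in Iso-sensitest broth. Overnight cultures are adjusted to A650 0.07 (0.5 McFarland) and diluted ten-fold. Compounds come from 5 mM DMSO stocks, 2-fold serially diluted, final 2–100 μM in a 1:1 inoculum:compound mix. Incubation is 37 °C for 16 h with shaking. MIC is the lowest concentration giving complete growth inhibition, read by absorbance; triplicate.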

[5] = Selectivity index, ratio of ED50 for human HaCaT cells to MIC for Pseudomonas aeruginosa PAO1 ATCC 15692; assay type: toxicity; settings: read-out: Selectivity Index
[6] = Selectivity index, ratio of ED50 for human HepG2 cells to MIC for Pseudomonas aeruginosa PAO1 ATCC 15692; assay type: toxicity; settings: read-out: Selectivity Index
[7] = Selectivity index, ratio of ED50 for human HaCaT cells to MIC for Staphylococcus aureus 3R7089 strain Oxford/ATCC 9144; assay type: toxicity; settings: read-out: Selectivity Index
[8] = Selectivity index, ratio of ED50 for human HaCaT cells to MIC for Staphylococcus epidermidis clinical isolate; assay type: toxicity; settings: read-out: Selectivity Index
Pseudomonas aeruginosa = test: Antibacterial activity against Pseudomonas aeruginosa PAO1 ATCC 15692 incubated for 16 hrs under shaking condition; assay type: functional; settings: PAO1 ATCC 15692, 16 h; summary of the method: as §1
[9] = Selectivity index, ratio of ED50 for human HaCaT cells to MIC for Escherichia coli K-12 W3110 ATCC 27325; assay type: toxicity; settings: read-out: Selectivity Index
[10] = Selectivity index, ratio of ED50 for human HepG2 cells to MIC for Staphylococcus epidermidis clinical isolate; assay type: toxicity; settings: read-out: Selectivity Index
[11] = test system: Staphylococcus epidermidis; test: Antibacterial activity against Staphylococcus epidermidis clinical isolate incubated for 16 hrs under shaking condition; assay type: functional; summary of the method: as §1
Staphylococcus aureus = test: Antibacterial activity against Staphylococcus aureus 3R7089 strain Oxford/ATCC 9144 incubated for 16 hrs under shaking condition; assay type: functional; settings: 3R7089 strain Oxford/ATCC 9144, 16 h; summary of the method: as §1
[12] = Hemolytic activity against human erythrocytes measured after 1 hr; assay type: ADME, cell-based, Erythrocyte; settings: read-out: HD50
[13] = Cytotoxicity against mouse NIH/3T3 cells by MTS assay; assay type: cell-based, NIH3T3; settings: read-out: ID50 (the source's name)

SMILES | selectivity ratio [1] | CC50 at 24 h [2] | CC50 at 24 h [3] | selectivity ratio [4] | MIC (Escherichia coli) | selectivity ratio [5] | selectivity ratio [6] | selectivity ratio [7] | selectivity ratio [8] | MIC (Pseudomonas aeruginosa) | selectivity ratio [9] | selectivity ratio [10] | MIC [11] | MIC (Staphylococcus aureus) | HC50 at 1 h [12] | CC50 [13]
C[C@@H](c1ccccc1)N(CC(N)=O)C(=O)CN(C(=O)CN(CCN)C(=O)CN(C(=O)CN(C(=O)CNCCN)[C@@H](C)c1ccccc1)[C@@H](C)c1ccccc1)[C@@H](C)c1ccccc1 | 1 | > 100 µM | > 100 µM | 1 | > 100 µM | 1 | 1 | 1 | 1 | > 100 µM | 1 | 1 | > 100 µM | > 100 µM | – | –
N=C(N)NCCCCNCC(=O)N(CC(=O)N(CC(=O)N(CCCCNC(=N)N)CC(=O)N(CC(=O)N(CC(=O)N(CCCCNC(=N)N)CC(=O)N(CC(=O)N(CC(=O)N(CCCCNC(=N)N)CC(=O)N(CC(=O)N(CC(N)=O)Cc1cccc(F)c1)Cc1cccc(F)c1)Cc1cccc(F)c1)Cc1cccc(F)c1)Cc1cccc(F)c1)Cc1cccc(F)c1)Cc1cccc(F)c1)Cc1cccc(F)c1 | 11 | 21 µM | 28 µM | 2 | 13 µM (≈ 26.3 µg/mL) | 2 | 2 | 14 | 14 | 13 µM (≈ 26.3 µg/mL) | 2 | 11 | 2 µM (≈ 4.04 µg/mL) | 2 µM (≈ 4.04 µg/mL) | – | –
NCCNCC(=O)N(CC(=O)N(CC(=O)N(CCN)CC(=O)N(CC(=O)N(CC(N)=O)Cc1ccccc1)Cc1ccccc1)Cc1ccccc1)Cc1ccccc1 (H-[Gly(N-2-aminoethyl)][Nphe][Nphe][Gly(N-2-aminoethyl)][Nphe][Nphe]-NH2) | 1 | > 100 µM | > 100 µM | 1 | > 100 µM | 1 | 1 | 1 | 1 | > 100 µM | 1 | 1 | > 100 µM | > 100 µM | – | –
NCCCCNCC(=O)N(CC(=O)N(CC(=O)N(CCCCN)CC(=O)N(CC(=O)N(CC(N)=O)Cc1ccccc1)Cc1ccccc1)Cc1ccccc1)Cc1ccccc1 (H-[Nlys][Nphe][Nphe][Nlys][Nphe][Nphe]-NH2) | 1 | > 100 µM | > 100 µM | 1 | > 100 µM | 1 | 1 | 1 | 1 | > 100 µM | 1 | 1 | > 100 µM | > 100 µM | – | –
C[C@@H](c1ccccc1)N(CC(N)=O)C(=O)CN(C(=O)CN(CCCCN)C(=O)CN(C(=O)CN(C(=O)CN(CCCCN)C(=O)CN(C(=O)CN(C(=O)CN(CCCCN)C(=O)CN(C(=O)CN(C(=O)CNCCCCN)[C@@H](C)c1ccccc1)[C@@H](C)c1ccccc1)[C@@H](C)c1ccccc1)[C@@H](C)c1ccccc1)[C@@H](C)c1ccccc1)[C@@H](C)c1ccccc1)[C@@H](C)c1ccccc1 (H-[Nlys][Nspe][Nspe][Nlys][Nspe][Nspe][Nlys][Nspe][Nspe][Nlys][Nspe][Nspe]-NH2) | 15 | – | – | – | – | – | – | 10 | – | – | – | – | – | – | 100 µM | 5.1 µM
CC(c1ccccc1)N(CC(=O)N(CCCCN)CC(=O)N(CC(=O)N(CC(=O)N(CCCCN)CC(=O)N(CC(=O)N(CC(N)=O)[C@@H](C)c1ccccc1)[C@@H](C)c1ccccc1)Cc1ccc(F)cc1)Cc1ccc(F)cc1)C(=O)CN(C(=O)CN(CCCCN)C(=O)CN(Cc1ccc(F)cc1)C(=O)CN(Cc1ccc(F)cc1)C(=O)CNCCCCN)[C@@H](C)c1ccccc1 (single isomer, unassigned) | 28 | 55 µM | > 100 µM | 9 | 6 µM (≈ 11 µg/mL) | 2 | – | 50 | 100 | 50 µM (≈ 91.8 µg/mL) | 13 | 55 | 1 µM (≈ 1.84 µg/mL) | 2 µM (≈ 3.67 µg/mL) | – | –
CCCCCN(CC(=O)N(CC(=O)N(CC(=O)N(CCCCN)CC(=O)N(CC(=O)N(CC(N)=O)[C@@H](C)c1ccccc1)[C@@H](C)c1ccccc1)C(C)c1ccccc1)[C@@H](C)c1ccccc1)C(=O)CN(C(=O)CN(C(=O)CN(CCCCN)C(=O)CN(C(=O)CN(C(=O)CNCCCCN)[C@@H](C)c1ccccc1)C(C)c1ccccc1)[C@@H](C)c1ccccc1)C(C)c1ccccc1 (single isomer, unassigned) | 4 | 22 µM | 20 µM | – | > 100 µM | – | – | 3 | 10 | > 100 µM | – | 11 | 2 µM (≈ 3.64 µg/mL) | 6 µM (≈ 10.9 µg/mL) | – | –
